Data taken from ChEMBL document CHEMBL2010712, “Design and synthesis of orally available MEK inhibitors with potent in vivo antitumor efficacy” (Bioorg Med Chem Lett, 2012).
Calls of active or inactive are those of the source. The rule behind the calls is not given here.

Experiments:
[1] = target: Insulin receptor (Homo sapiens) (UniProt P06213); test: Inhibition of IR at 10 uM
[2] = target: T1, Tyrosine-protein kinase JAK3 (Homo sapiens) (UniProt P52333); test: Inhibition of JAK3 at 10 uM
T1 sequence (whole entry): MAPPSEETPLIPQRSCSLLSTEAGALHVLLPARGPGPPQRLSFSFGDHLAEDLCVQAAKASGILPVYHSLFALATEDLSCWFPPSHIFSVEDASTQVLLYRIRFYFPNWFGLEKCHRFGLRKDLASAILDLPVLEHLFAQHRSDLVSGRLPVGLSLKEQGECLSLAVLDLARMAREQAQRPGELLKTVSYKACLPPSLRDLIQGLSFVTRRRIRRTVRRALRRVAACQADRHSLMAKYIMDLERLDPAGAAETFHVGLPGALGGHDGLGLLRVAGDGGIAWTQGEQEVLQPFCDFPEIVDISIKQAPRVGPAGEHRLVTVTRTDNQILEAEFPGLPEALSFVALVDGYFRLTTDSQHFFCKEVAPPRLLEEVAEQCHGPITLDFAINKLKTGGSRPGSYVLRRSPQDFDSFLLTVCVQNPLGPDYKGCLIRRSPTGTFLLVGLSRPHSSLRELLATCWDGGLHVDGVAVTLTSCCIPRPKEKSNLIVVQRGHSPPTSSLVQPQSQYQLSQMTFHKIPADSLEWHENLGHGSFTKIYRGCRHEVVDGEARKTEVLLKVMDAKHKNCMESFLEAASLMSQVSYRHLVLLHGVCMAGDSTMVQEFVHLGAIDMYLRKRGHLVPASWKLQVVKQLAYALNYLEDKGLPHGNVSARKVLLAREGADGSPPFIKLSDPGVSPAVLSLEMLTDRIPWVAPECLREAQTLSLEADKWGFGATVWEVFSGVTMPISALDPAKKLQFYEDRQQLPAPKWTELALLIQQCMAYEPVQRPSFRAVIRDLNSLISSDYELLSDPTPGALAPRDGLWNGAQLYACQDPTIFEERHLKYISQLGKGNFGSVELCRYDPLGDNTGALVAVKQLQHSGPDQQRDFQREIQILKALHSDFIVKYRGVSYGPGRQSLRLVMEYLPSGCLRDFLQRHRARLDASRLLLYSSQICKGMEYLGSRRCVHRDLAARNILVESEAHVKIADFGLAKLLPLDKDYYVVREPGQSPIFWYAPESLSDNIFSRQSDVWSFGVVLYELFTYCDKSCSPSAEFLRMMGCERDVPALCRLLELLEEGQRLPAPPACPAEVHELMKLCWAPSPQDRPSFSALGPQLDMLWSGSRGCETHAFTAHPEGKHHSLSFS

[3] = target: Protein kinase C alpha type (Homo sapiens) (UniProt P17252); test: Inhibition of PKCalpha at 10 uM
[4] = target: Serine/threonine-protein kinase PLK3 (Homo sapiens) (UniProt Q9H4B4); test: Inhibition of PLK3 at 10 uM
[5] = system: Rattus norvegicus; test: Dose normalized AUC in rat at 1 mg/kg, iv and 5 mg/kg, po; assay type: ADME, organism-based; conditions: in vivo
[6] = system: COLO 205; test: Cytotoxicity against human COLO205 cells after 72 hrs by MTS assay; conditions: COLO 205, 72 h
[7] = Half life in human liver microsomes; assay type: ADME, Microsome
[8] = target: Epidermal growth factor receptor (Homo sapiens) (UniProt P00533); test: Inhibition of EGFR at 10 uM
[9] = target: Hepatocyte growth factor receptor (Homo sapiens) (UniProt P08581); test: Inhibition of cMET at 10 uM
Chain of Hepatocyte growth factor receptor (Homo sapiens) (P08581 whole entry): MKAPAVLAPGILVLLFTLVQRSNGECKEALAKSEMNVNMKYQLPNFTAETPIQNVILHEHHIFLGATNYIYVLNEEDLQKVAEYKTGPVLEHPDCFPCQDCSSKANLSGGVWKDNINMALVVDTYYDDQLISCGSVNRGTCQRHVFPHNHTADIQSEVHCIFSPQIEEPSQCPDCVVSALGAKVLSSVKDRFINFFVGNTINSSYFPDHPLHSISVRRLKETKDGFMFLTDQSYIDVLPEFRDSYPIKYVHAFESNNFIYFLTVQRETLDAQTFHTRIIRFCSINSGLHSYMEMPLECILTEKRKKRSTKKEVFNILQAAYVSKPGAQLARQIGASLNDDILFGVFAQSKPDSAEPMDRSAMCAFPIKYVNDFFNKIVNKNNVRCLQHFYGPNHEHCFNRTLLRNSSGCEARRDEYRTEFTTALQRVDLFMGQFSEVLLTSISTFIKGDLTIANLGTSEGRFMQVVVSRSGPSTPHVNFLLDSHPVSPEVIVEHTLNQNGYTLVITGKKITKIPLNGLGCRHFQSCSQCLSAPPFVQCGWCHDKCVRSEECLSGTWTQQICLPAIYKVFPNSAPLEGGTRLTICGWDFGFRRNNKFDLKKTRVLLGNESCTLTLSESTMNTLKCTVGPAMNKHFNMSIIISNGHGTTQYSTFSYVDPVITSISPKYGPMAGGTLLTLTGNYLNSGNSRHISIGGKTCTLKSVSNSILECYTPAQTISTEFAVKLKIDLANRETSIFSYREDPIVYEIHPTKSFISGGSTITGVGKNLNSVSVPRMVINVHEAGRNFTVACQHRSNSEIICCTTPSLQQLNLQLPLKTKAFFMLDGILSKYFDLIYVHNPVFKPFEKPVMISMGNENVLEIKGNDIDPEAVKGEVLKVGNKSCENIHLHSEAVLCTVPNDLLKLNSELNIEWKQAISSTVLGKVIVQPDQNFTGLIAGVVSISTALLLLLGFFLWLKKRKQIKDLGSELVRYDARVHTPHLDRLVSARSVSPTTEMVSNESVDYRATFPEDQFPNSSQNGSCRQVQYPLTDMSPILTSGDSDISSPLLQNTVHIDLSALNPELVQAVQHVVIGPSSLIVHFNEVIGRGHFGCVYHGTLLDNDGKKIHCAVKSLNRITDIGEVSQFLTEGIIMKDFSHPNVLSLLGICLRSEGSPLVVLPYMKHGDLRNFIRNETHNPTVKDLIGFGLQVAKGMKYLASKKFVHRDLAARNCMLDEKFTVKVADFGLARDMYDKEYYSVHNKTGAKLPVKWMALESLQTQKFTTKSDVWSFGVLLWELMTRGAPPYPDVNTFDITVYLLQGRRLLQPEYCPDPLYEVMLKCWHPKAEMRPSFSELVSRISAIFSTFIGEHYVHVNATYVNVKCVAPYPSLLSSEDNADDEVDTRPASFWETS

[10] = Half life in rat liver microsomes; assay type: ADME, Microsome
[11] = target: Mitogen-activated protein kinase 14 (Homo sapiens) (UniProt Q16539); test: Inhibition of p38alpha at 10 uM
Chain of Mitogen-activated protein kinase 14 (Homo sapiens) (Q16539 whole entry): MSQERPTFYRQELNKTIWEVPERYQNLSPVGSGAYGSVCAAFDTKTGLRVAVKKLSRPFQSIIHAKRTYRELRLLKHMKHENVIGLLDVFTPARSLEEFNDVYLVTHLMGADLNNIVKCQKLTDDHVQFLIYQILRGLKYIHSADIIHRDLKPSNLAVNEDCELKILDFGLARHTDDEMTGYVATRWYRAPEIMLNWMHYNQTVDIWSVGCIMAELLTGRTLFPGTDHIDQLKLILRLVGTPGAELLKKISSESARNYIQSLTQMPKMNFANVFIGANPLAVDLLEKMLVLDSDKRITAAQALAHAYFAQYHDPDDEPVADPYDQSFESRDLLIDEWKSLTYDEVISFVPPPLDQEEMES

[12] = target: Proto-oncogene tyrosine-protein kinase Src (Homo sapiens) (UniProt P12931); test: Inhibition of cSRC at 10 uM
Chain of Proto-oncogene tyrosine-protein kinase Src (Homo sapiens) (P12931 2-536 limits assumed): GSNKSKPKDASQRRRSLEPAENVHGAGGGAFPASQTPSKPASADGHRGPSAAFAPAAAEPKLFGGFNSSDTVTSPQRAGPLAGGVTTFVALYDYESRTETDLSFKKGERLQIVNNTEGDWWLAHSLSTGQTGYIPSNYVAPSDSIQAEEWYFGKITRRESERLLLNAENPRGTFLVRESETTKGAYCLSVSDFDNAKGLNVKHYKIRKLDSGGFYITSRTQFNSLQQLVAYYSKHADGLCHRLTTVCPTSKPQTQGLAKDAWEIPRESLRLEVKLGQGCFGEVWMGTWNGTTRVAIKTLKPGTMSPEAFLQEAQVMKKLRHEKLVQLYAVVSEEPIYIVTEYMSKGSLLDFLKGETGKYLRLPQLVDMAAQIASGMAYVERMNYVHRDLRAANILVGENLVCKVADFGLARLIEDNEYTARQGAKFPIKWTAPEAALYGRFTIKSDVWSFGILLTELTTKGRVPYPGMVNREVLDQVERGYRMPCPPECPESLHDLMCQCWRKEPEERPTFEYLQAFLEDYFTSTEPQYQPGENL

[13] = target: RAF proto-oncogene serine/threonine-protein kinase (Homo sapiens) (UniProt P04049); test: Inhibition of c-RAF at 10 uM
[14] = Volume of distribution at steady state in rat at 1 mg/kg, iv and 5 mg/kg, po; assay type: ADME, organism-based; conditions: in vivo, read-out: Vdss
[15] = target: Glycogen synthase kinase-3 beta (Homo sapiens) (UniProt P49841); test: Inhibition of GSK3beta at 10 uM
[16] = target: Calcium/calmodulin-dependent protein kinase type 1D (Homo sapiens) (UniProt Q8IU85); test: Inhibition of CAMK1delta at 10 uM
Chain of Calcium/calmodulin-dependent protein kinase type 1D (Homo sapiens) (Q8IU85 whole entry, looked up): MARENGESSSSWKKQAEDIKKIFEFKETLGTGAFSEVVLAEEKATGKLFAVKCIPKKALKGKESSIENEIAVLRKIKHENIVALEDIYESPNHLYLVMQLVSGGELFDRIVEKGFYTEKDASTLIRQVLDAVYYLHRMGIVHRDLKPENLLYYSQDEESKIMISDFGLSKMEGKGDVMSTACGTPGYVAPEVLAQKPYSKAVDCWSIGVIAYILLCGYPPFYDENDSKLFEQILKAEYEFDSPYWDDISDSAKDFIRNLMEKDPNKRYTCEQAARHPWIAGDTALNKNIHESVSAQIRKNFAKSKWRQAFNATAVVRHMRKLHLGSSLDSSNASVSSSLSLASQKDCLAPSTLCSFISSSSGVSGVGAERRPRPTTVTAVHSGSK

[17] = target: 3-phosphoinositide-dependent protein kinase 1 (Homo sapiens) (UniProt O15530); test: Inhibition of PDK1 at 10 uM
[18] = Oral bioavailability in rat at 5 mg/kg; assay type: ADME, organism-based; conditions: in vivo
[19] = target: Cyclin-dependent kinase 2/cyclin A (Homo sapiens) (UniProt P24941+P20248+P78396); test: Inhibition of CDK2/cyclin A at 10 uM; assay type: protein-complex assay
[20] = target: RAC-gamma serine/threonine-protein kinase (Homo sapiens) (UniProt Q9Y243); test: Inhibition of AKT3 at 10 uM
Chain of RAC-gamma serine/threonine-protein kinase (Homo sapiens) (Q9Y243 whole entry): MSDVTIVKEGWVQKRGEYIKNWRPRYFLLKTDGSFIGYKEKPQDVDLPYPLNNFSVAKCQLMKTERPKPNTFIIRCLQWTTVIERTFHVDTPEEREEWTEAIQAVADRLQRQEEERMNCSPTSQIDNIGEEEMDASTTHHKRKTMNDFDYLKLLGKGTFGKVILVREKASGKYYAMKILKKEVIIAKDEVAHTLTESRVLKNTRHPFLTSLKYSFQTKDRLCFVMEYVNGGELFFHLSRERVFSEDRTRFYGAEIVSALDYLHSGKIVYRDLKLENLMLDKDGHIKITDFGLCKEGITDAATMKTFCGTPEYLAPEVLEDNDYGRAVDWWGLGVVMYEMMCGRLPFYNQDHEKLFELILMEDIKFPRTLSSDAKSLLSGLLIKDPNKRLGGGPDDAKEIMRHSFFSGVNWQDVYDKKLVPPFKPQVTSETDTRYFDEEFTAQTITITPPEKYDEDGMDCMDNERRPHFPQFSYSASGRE

[21] = target: Tyrosine-protein kinase ABL1 (Homo sapiens) (UniProt P00519); test: Inhibition of ABL1 at 10 uM
[22] = system: A-375; test: Cytotoxicity against human A375 cells after 72 hrs by MTS assay; conditions: A-375, 72 h
[23] = system: HL-60; test: Antitumor activity against human HL60 cells xenograft model assessed as inhibition of tumor regression at 10 mg/kg, po; assay type: functional, organism-based; design: dose 10 mg/kg
Method in brief: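 HL-60 (NRAS) xenograft; compound given orally once daily at maximum tolerated dose over days 12–25 after tumor implant; tumor response followed versus control, complete regressions counted per group.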

[24] = target: Platelet-derived growth factor receptor beta (Homo sapiens) (UniProt P09619); test: Inhibition of PDGFRbeta at 10 uM
[25] = target: Angiopoietin-1 receptor (Homo sapiens) (UniProt Q02763); test: Inhibition of Tie2 at 10 uM
Chain of Angiopoietin-1 receptor (Homo sapiens) (Q02763 whole entry): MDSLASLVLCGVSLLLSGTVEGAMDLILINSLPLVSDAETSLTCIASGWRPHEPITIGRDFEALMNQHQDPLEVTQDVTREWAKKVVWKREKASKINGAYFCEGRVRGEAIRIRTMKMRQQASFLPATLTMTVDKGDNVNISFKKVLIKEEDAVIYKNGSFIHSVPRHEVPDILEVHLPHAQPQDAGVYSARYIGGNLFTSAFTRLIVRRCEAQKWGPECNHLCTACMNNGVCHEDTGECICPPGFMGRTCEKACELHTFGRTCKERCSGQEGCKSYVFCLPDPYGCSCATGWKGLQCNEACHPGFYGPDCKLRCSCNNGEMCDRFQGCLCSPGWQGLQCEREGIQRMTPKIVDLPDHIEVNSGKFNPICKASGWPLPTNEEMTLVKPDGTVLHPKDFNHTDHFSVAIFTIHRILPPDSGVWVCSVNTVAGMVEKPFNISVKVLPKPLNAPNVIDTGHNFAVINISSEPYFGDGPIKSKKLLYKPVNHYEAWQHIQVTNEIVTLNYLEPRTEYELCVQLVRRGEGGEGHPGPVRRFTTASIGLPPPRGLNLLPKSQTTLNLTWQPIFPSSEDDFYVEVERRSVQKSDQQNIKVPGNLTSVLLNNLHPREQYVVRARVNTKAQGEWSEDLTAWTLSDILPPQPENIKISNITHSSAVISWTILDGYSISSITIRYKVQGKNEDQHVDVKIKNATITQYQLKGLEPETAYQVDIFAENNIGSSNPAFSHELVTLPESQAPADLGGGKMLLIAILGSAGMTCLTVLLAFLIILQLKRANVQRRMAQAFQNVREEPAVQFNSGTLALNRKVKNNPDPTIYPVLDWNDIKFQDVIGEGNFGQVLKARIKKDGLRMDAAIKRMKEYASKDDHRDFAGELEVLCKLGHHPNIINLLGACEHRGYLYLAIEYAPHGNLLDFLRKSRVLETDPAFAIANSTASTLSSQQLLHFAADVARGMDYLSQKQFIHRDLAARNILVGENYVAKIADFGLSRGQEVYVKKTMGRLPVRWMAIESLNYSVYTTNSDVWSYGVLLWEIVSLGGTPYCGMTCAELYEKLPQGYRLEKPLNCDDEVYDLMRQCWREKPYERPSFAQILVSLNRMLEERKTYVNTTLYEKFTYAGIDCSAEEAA

[26] = target: T2, Dual specificity mitogen-activated protein kinase kinase 1 (Homo sapiens, UniProt Q02750); test: Inhibition of MEK1-mediated ERK1 phosphorylation using IPTTPITTYFFFK-5FAM-COOH as substrate by fluorescent polarization assay
T2 sequence (Q02750 whole entry): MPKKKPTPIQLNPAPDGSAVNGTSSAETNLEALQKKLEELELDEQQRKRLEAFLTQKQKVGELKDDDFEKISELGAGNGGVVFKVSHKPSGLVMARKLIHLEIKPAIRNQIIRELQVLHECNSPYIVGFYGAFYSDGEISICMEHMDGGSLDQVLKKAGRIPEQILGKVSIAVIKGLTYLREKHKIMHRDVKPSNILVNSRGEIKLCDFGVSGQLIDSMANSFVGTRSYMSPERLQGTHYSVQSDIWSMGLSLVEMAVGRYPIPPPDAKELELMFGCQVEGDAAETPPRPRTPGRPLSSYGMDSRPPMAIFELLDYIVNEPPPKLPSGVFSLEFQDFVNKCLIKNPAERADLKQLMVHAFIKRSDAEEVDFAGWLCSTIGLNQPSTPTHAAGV

[27] = target: Tyrosine-protein kinase SYK (Homo sapiens) (UniProt P43405); test: Inhibition of Syk at 10 uM
[28] = Inhibition of cytochrome P450 at 10 uM; assay type: ADME
[29] = target: T2, Dual specificity mitogen-activated protein kinase kinase 1; test: Inhibition of MEK1-mediated Erk1/2 phosphorylation in human HT-29 cells at 3 mg/kg plasma concentration measured after 4 hrs by in vivo pharmacodynamic model; assay type: organism-based; design: dose 3 mg/kg
Method in brief: (§1)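 In vivo pharmacodynamic study: p-ERK1/2 suppression measured 4 h after dosing across a dose response and related to compound plasma concentration.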

[30] = Clearance in rat at 1 mg/kg, iv and 5 mg/kg, po; assay type: ADME, organism-based; conditions: in vivo
[31] = target: T2, Dual specificity mitogen-activated protein kinase kinase 1; test: Inhibition of MEK1-mediated Erk1/2 phosphorylation in human HT-29 cells at 30 mg/kg measured after 4 hrs by in vivo pharmacodynamic model; assay type: organism-based; design: dose 30 mg/kg; method in brief: as §1

Row | SMILES | inhibition [1] | inhibition [2] | inhibition [3] | inhibition [4] | AUC/dose [5] [ng·h/mL/mg/kg] | EC50 [6] [nM] | half-life [7] [min] | inhibition [8] | inhibition [9] | half-life [10] [min] | inhibition [11] | inhibition [12] | inhibition [13] | Vd [14] [L/kg] | inhibition [15] | inhibition [16] | inhibition [17] | bioavailability [18] [%] | inhibition [19] | inhibition [20] | also measured
1 | Cc1c(Nc2ccc(I)cc2F)c(C(=O)NOCCO)c2n(c1=O)CCC2 | inactive | inactive | inactive | inactive | 204 | 1 | 99 | inactive | inactive | 40 | inactive | inactive | inactive | 0.971 | inactive | inactive | inactive | 29 | inactive | inactive | inhibition [21]: inactive; EC50 [22]: 2 nM; inhibition [23]: Active; inhibition [24]: inactive; inhibition [25]: inactive; IC50 [26]: 38 nM; inhibition [27]: inactive; inhibition (INH) [28]: Not Active; inhibition [29]: Active; clearance [30]: 21.4 mL/min/kg
2 | Cn1c(Nc2ccc(I)cc2F)c(C(=O)NOC[C@H](O)CO)c2c1C(=O)CCC2 | inactive | inactive | inactive | inactive | 88 | 2.5 | 36 | inactive | inactive | 26 | inactive | inactive | inactive | 1.16 | inactive | inactive | inactive | 12 | inactive | inactive | inhibition [21]: inactive; EC50 [22]: 3 nM; inhibition [24]: inactive; inhibition [25]: inactive; IC50 [26]: 20 nM; inhibition [27]: inactive; inhibition (INH) [28]: Not Active; clearance [30]: 23.7 mL/min/kg
3 | O=C(NOCCO)c1c(Nc2ccc(I)cc2F)c(F)c(=O)n2c1CCC2 | inactive | inactive | inactive | inactive | 262 | 1 | > 200 | inactive | inactive | 124 | inactive | inactive | inactive | 0.745 | inactive | inactive | inactive | 21 | inactive | inactive | inhibition [21]: inactive; EC50 [22]: 3 nM; inhibition [24]: inactive; inhibition [25]: inactive; IC50 [26]: 25 nM; inhibition [27]: inactive; inhibition (INH) [28]: Not Active; clearance [30]: 12.9 mL/min/kg
4 | C#Cc1ccc(Nc2c(C(=O)NOCCO)c3c(n2C)C(=O)CCC3)c(F)c1 | inactive | inactive | inactive | inactive | 1670 | 10 | 34 | inactive | inactive | 38 | inactive | inactive | inactive | 0.596 | inactive | inactive | inactive | 61 | inactive | inactive | inhibition [21]: inactive; EC50 [22]: 15 nM; inhibition [24]: inactive; inhibition [25]: inactive; IC50 [26]: 32 nM; inhibition [27]: inactive; inhibition (INH) [28]: Not Active; clearance [30]: 5.9 mL/min/kg; inhibition [31]: Active
